Test results reported in ChEMBL document CHEMBL2380256, “Discovery of novel Jak2-Stat pathway inhibitors with extended residence time on target” (Bioorg Med Chem Lett, 2013).
Active and inactive are the calls of the source. The rule behind the calls is not given here.

Key:
[1] = target: T1, Tyrosine-protein kinase JAK3 (Homo sapiens, UniProt P52333); assay: Inhibition of JAK3 (unknown origin) using biotinylated poly-EY peptide as substrate after 60 mins by HTRF assay
T1 sequence (P52333 whole entry): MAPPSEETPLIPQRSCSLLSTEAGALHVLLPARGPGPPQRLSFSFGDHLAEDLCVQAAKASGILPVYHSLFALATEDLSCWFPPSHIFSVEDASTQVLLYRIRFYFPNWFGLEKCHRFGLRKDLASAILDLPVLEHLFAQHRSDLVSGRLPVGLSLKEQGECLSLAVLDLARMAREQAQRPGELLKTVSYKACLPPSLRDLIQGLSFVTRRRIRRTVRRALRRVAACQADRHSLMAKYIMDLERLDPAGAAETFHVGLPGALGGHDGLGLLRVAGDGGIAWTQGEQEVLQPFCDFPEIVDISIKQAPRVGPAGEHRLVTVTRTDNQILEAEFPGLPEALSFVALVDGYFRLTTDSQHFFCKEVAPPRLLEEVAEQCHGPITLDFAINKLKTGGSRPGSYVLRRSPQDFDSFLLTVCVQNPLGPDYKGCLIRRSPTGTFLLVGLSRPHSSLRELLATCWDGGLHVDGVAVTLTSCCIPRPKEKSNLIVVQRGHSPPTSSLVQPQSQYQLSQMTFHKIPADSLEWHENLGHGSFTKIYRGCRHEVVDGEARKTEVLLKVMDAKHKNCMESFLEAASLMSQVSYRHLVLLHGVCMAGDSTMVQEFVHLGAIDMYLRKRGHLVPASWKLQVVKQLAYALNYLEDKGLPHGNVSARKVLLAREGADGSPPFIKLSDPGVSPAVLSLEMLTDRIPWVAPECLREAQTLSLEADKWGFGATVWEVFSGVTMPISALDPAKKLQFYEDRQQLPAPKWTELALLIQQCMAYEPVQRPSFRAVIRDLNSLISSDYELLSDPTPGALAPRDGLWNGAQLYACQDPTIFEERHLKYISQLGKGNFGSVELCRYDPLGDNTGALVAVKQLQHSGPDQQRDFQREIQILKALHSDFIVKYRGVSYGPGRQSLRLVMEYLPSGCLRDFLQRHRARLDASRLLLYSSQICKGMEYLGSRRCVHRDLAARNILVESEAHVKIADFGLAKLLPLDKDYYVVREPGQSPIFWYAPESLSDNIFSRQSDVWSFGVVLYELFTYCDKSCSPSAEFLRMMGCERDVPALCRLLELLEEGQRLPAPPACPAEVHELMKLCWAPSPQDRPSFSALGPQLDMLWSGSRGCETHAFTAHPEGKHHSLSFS

[2] = target: Tyrosine-protein kinase JAK2 (Homo sapiens, UniProt O60674); assay: Inhibition of JAK2 (unknown origin) using biotinylated TYK2 peptide as substrate after 60 mins
[3] = Growth inhibition of mouse BA/F3 cells transfected with JAK2 TEL domain after 24 hrs by Alamar Blue assay; type: functional; settings: BaF3, 24 h
[4] = Growth inhibition of mouse BA/F3 cells transfected with JAK3 TEL domain after 24 hrs by Alamar Blue assay; type: functional, cell-based; settings: BaF3, 24 h, read-out: GI50
[5] = Total plasma concentration in nude mouse allografted with mouse Ba/F3 cells expressing JAK2 TEL domain administered as po qd measured at 2 hrs; type: ADME, organism-based, BaF3
In short: (§1)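 Female nude mice implanted intravenously with Ba/F3 TEL-JAK2 cells on day 0 and dosed orally on day 10. Total plasma drug concentration was measured at the stated times post-dose, averaged over n = 3 per dose and time point.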

[6] = Intrinsic clearance in rat liver microsomes; type: ADME, Microsome; settings: read-out: CLH
Mus musculus [7] = species: Mus musculus; settings: BaF3, 10 mg/kg
Homo sapiens = species: Homo sapiens; assay: Free drug level in human; type: ADME, organism-based; settings: in vivo
[8] = Total plasma concentration in nude mouse allografted with mouse Ba/F3 cells expressing JAK2 TEL domain administered as po qd measured at 6 hrs; type: ADME, organism-based, BaF3; in short: as §1
Mus musculus [9] = assay: In vivo inhibition of JAK2 TEL domain (unknown origin) transfected in mouse Ba/F3 cells allografted in nude mouse assessed as inhibition of STAT5 phosphorylation at 10 mg/kg, po qd at 2 hrs relative to vehicle-treated control; type: functional; settings: BaF3, 2 h
In short: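 Female nude mice implanted intravenously with Ba/F3 TEL-JAK2 cells on day 0 and given a single oral dose on day 10. pStat5 was measured at the stated times post-dose. % inhibition was scaled between vehicle and a control inhibitor as maximum and minimum, with n = 3 per dose and time point, reported as mean ±SD.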

Tyrosine-protein kinase JAK2, sequence (O60674 whole entry, the tested form may be a part): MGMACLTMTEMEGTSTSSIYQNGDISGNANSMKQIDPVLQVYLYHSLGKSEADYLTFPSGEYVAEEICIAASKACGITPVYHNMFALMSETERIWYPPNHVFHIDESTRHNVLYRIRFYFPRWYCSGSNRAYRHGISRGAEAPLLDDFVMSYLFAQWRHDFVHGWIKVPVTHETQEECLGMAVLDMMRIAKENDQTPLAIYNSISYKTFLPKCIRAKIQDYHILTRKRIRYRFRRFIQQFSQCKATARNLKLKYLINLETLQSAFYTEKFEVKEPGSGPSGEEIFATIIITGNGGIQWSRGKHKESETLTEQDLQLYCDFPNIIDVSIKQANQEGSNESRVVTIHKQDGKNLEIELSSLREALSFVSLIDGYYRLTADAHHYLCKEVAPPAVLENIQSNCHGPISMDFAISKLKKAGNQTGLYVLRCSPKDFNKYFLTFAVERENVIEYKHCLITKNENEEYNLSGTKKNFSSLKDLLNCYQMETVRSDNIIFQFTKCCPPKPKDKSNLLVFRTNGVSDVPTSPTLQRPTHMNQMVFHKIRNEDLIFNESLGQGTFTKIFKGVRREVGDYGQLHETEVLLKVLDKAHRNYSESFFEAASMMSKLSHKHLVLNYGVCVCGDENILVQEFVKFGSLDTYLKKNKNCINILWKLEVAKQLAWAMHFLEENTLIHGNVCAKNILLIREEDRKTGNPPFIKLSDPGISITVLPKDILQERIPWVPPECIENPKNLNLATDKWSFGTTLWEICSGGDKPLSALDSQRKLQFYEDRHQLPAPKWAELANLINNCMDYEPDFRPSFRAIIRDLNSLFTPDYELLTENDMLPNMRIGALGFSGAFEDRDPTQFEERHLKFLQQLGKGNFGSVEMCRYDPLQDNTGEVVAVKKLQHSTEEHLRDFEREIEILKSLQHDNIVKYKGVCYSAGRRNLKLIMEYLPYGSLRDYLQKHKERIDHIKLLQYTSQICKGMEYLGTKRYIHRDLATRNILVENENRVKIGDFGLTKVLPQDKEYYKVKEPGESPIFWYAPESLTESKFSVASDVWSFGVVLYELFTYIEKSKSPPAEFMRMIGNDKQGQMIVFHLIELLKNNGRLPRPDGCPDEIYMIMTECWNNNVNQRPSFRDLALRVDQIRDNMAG

Cc1cnc(Nc2nc(N[C@@H](C)c3ncc(F)cn3)c(F)c(N3CCOCC3)n2)s1
IC50 [1]: 16400 nM | IC50 [2]: 20 nM | GI50 [3]: 30 nM | GI50 [4]: 2700 nM | concentration at 2 h [5]: 463 ng/mL | microsomal CLint [6]: 82 µL/min/mg | inhibition (Mus musculus [7]): inactive | Drug uptake(free) (Homo sapiens): 3% | concentration at 6 h [8]: 185 ng/mL | inhibition in vivo at 10 mg/kg (Mus musculus [9]): 50%
